Calls of active or inactive are those of the source. No cut-off for these calls is given here.
How the values were obtained:
Acetylcholinesterase [1] = target: T1, Acetylcholinesterase (Homo sapiens, UniProt P22303); experiment: Inhibition of human AChE
Procedure, shortened: (§1)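 Ellman-type spectrophotometric assay at 412 nm in 100 mM sodium phosphate, 100 mM NaCl, pH 7.3, with DTNB. Enzymes: E. electricus AChE (soluble G4), recombinant T. californica AChE (Pichia pastoris, G4), recombinant human AChE (HEK 293, G2/G4), human plasma BChE (G4). Enzyme (~3 U/mL stock) and inhibitor preincubated 15 min at 25 °C. Acetylthiocholine (AChE) or butyrylthiocholine (BChE) then started the reaction. IC50 in duplicate from ≥4 inhibitor concentrations.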

[2] = target: Cholinesterases; ACHE & BCHE (Homo sapiens) (UniProt P06276+P22303); experiment: Selectivity for human BChE over human AChE
Procedure, shortened: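 Ratio of IC50 for recombinant human AChE to IC50 for human plasma BChE. Both were measured by DTNB absorbance at 412 nm, pH 7.3, after 15 min enzyme–inhibitor preincubation at 25 °C. Acetyl- or butyrylthiocholine served as substrate. Each IC50 in duplicate from ≥4 inhibitor concentrations.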

Acetylcholinesterase [3] = target: Acetylcholinesterase (Torpedo californica, UniProt P04058); experiment: Inhibition of Torpedo californica AChE; set-up: species or system Tetronarce californica; procedure, shortened: as §1
Cholinesterase = Cholinesterase (Homo sapiens, UniProt P06276); experiment: Inhibition of human plasma BChE; type: cell-free; procedure, shortened: as §1
[4] = target: Acetylcholinesterase (Electrophorus electricus) (UniProt O42275); experiment: (§2) Inhibition of Electrophorus electricus AChE
Acetylcholinesterase [5] = target: Acetylcholinesterase (Electrophorus electricus, UniProt O42275); experiment: as §2
Acetylcholinesterase [6] = target: T1, Acetylcholinesterase; experiment: Inhibition of human AChE at 100 uM
[7] = target: Acetylcholinesterase (Electrophorus electricus) (UniProt O42275); experiment: Inhibition of Electrophorus electricus AChE at 100 uM

Sequence of Cholinesterases; ACHE & BCHE (Homo sapiens) (P06276 whole entry, looked up): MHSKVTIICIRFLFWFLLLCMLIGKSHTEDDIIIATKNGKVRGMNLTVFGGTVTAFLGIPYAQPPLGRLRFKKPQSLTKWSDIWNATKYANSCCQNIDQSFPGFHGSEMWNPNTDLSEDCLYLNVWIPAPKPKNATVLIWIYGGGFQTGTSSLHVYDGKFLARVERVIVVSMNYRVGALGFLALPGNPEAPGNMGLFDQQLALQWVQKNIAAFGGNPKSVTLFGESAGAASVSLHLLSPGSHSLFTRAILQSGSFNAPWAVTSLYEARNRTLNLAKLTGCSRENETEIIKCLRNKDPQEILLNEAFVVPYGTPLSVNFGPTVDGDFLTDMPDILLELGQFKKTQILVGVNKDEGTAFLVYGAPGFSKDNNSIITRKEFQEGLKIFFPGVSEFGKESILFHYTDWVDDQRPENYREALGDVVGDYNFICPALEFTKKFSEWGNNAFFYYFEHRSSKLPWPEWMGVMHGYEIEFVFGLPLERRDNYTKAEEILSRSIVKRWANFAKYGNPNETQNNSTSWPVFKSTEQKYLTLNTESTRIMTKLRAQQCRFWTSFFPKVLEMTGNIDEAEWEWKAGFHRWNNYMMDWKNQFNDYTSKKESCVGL
Sequence of Cholinesterases; ACHE & BCHE (Homo sapiens) (P22303 whole entry, looked up): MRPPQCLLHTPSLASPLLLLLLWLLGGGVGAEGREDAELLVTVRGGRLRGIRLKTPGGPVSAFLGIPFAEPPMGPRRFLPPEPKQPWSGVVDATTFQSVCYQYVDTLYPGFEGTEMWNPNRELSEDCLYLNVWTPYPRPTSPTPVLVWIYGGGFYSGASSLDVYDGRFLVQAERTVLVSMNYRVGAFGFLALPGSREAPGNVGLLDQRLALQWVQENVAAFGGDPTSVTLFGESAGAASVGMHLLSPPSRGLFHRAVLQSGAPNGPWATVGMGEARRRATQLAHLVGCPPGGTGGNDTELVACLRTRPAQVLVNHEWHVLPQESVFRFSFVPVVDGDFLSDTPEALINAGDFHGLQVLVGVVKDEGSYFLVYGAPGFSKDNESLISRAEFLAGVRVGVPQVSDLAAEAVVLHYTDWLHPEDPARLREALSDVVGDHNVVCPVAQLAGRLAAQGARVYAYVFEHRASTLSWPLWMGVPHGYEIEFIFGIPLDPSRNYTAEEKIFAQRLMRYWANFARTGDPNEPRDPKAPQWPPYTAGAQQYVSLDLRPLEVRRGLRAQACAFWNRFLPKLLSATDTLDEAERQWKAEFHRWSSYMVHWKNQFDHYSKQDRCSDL
Sequence of Cholinesterase (P06276 whole entry): as the sequence (P06276 whole entry, looked up) above
Sequence of Acetylcholinesterase (Torpedo californica, UniProt P04058) (P04058 whole entry): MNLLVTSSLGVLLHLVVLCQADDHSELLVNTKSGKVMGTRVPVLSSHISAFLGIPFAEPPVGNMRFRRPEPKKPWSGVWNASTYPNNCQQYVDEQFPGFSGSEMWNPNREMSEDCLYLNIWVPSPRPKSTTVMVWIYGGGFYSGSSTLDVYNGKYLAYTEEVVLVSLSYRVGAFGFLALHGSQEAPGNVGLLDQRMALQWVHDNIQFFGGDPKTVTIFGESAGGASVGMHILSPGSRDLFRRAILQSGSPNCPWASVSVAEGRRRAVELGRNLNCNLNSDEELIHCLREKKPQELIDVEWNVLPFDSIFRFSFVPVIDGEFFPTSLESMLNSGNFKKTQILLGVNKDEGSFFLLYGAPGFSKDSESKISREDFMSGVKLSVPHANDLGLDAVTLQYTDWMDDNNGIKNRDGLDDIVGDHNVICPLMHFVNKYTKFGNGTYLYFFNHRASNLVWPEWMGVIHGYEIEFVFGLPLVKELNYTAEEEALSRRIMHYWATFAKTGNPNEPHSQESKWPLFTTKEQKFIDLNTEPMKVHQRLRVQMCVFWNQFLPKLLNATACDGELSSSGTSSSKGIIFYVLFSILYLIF
T1 sequence (P22303 whole entry): as the sequence (P22303 whole entry, looked up) above
Sequence of Acetylcholinesterase (Electrophorus electricus, UniProt O42275) (O42275 whole entry): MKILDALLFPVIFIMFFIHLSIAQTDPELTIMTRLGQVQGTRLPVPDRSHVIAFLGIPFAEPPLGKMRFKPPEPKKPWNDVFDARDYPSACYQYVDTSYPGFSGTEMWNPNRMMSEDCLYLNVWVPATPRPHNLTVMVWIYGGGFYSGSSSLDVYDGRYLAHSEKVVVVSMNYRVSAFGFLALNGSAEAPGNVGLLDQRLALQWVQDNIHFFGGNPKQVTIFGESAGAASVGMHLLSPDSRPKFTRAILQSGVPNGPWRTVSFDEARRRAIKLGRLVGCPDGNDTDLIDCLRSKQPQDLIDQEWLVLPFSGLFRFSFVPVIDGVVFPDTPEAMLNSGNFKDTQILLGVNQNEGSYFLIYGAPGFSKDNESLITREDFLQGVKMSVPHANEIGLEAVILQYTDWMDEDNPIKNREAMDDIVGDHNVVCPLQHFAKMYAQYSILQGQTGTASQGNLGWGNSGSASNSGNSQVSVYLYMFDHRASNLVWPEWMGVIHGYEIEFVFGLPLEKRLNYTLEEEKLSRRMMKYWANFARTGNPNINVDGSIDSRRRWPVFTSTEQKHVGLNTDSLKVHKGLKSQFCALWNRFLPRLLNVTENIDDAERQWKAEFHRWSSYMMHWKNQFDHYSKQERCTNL
Sequence of Acetylcholinesterase (Electrophorus electricus) (O42275 24-633 limits assumed): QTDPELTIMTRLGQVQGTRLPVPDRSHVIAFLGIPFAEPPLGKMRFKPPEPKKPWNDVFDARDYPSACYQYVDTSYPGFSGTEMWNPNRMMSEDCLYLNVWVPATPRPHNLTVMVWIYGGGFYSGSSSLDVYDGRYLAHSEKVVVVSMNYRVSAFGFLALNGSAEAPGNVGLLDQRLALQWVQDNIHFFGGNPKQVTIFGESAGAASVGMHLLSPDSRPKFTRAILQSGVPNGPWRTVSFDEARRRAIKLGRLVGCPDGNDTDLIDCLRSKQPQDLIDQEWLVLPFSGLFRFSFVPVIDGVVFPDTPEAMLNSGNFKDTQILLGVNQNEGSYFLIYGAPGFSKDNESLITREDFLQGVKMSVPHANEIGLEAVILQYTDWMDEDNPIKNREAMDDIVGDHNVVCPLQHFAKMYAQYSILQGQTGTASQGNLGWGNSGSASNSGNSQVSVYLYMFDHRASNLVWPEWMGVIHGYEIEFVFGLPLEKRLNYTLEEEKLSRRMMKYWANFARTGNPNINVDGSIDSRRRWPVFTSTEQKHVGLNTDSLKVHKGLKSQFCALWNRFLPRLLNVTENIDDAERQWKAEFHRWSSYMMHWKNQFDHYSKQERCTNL

SMILES	IC50 (Acetylcholinesterase [1]) [nM]	Ratio IC50 [2]	IC50 (Acetylcholinesterase [3]) [nM]	IC50 (Cholinesterase) [nM]	Activity [4] [nM]	IC50 (Acetylcholinesterase [5]) [nM]	Activity (Acetylcholinesterase [6])	Activity [7]
COc1cc(C(=O)NCCCCCCCC(=O)NNc2c3c(nc4ccccc24)CCCC3)cc(OC)c1OC	5.24	17.9	17.2	0.293	3.23	3.25	–	–
COc1cc(C(=O)NCC(=O)NNc2c3c(nc4ccccc24)CCCC3)cc(OC)c1OC	51.6	1.87	163	27.6	–	104	–	–
COc1cc(C(=O)NCCCCCCC(=O)NNc2c3c(nc4ccccc24)CCCC3)cc(OC)c1OC	5.65	10.8	25.2	0.523	–	9.76	–	–
COc1cc(C(=O)NCCC(=O)NNc2c3c(nc4ccccc24)CCCC3)cc(OC)c1OC	89.2	6.97	49.5	12.8	–	100	–	–
NNc1c2c(nc3ccccc13)CCCC2	–	–	–	–	–	13000	–	–
COc1cc(CCC(=O)NCCCCC(=O)NNc2c3c(nc4ccccc24)CCCC3)cc(OC)c1OC	59	424	102	0.139	–	54.7	–	–
COc1cc(C(=O)NNc2c3c(nc4ccccc24)CCCC3)cc(OC)c1OC	386	227	21.1	1.7	–	2260	–	–
COc1cc(CCC(=O)NCCCC(=O)NNc2c3c(nc4ccccc24)CCCC3)cc(OC)c1OC	72.1	319	158	0.226	–	52.1	–	–
COc1cc(C(=O)NCCCCCCCC(=O)NN)cc(OC)c1OC	–	–	–	–	–	18000	–	–
COc1cc(C(=O)NCCCCC(=O)NNc2c3c(nc4ccccc24)CCCC3)cc(OC)c1OC	17	10.1	18.1	1.68	–	20.2	–	–
COc1cc(CCC(=O)NCCCCCC(=O)NNc2c3c(nc4ccccc24)CCCC3)cc(OC)c1OC	8.39	59.5	39.8	0.141	–	20.2	–	–
COc1cc(CCC(=O)NCCC(=O)NNc2c3c(nc4ccccc24)CCCC3)cc(OC)c1OC	135	22.4	68.9	6.03	–	102	–	–
COc1cc(CCC(=O)NCC(=O)NNc2c3c(nc4ccccc24)CCCC3)cc(OC)c1OC	40.7	1.7	40.1	24	–	122	–	–
CCOCC(=O)CCCCCCCNC(=O)c1cc(OC)c(OC)c(OC)c1	–	–	–	–	–	> 250000	–	–
COc1cc(CCC(=O)NNc2c3c(nc4ccccc24)CCCC3)cc(OC)c1OC	365	30.2	40.1	12.1	–	–	–	–
COc1cc(C(=O)NCCCCCC(=O)NNc2c3c(nc4ccccc24)CCCC3)cc(OC)c1OC	18.2	18.8	55.7	0.969	–	20.1	–	–
COc1cc(C(=O)NCCCC(=O)NNc2c3c(nc4ccccc24)CCCC3)cc(OC)c1OC	241	33.8	26.3	7.13	–	60.5	–	–
CCN(CC)C(C)C(=O)N1c2ccccc2Sc2ccccc21 (stereo not drawn)	–	12000	34700	3370	–	–	inactive	inactive
